According to ChEMBL document CHEMBL5712071, “BET bromodomain protein inhibition is a therapeutic option for medulloblastoma” (Oncotarget, 2013):
Activity calls are given as the source filed them. No cut-off for these calls is given here.

What was measured:
HD-MB03 [1] = test: Anti-proliferative activity against human HD-MB03 cells assessed as reduction in cell viability incubated for 72 hrs by MTT assay; format: functional, cell-based; settings: HD-MB03, 72 h
Procedure, shortened: (§1)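 Cells seeded in triplicate at 2 × 10^3 per well and allowed to adhere for 24h. JQ1 was given as serial dilutions in full medium, 1nM-6µM, from a 10 mM DMSO stock. Viability was read by MTT at each time point and IC50 derived from dose-response curves. Culture media were RPMI 1640/10% FCS for HD-MB3 (plus 1% NEAA), ONS-76, Daoy and UW-228, and EMEM/10% FCS for D-283 and D-341.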

D283 Med [2] = test: Anti-proliferative activity against human D283 cells assessed as reduction in cell viability incubated for 96 hrs by MTT assay; format: functional, cell-based; procedure, shortened: as §1
D283 Med [3] = test: Induction of apoptosis in human D283 cells assessed as increase in population of cells in G1 phase at 500 nM incubated for 72 hrs by ELISA; format: functional, cell-based
[4] = target: Bromodomain-containing protein 4 (Homo sapiens) (UniProt O60885); settings: HD-MB03, dose 500.0 nM, time 6-24 hrs
D283 Med [5] = test: Induction of apoptosis in human D283 cells assessed as increase in population of cells in sub-G1 phase at 500 nM incubated for 72 hrs by ELISA; format: functional, cell-based
D341 cell line = test: Anti-proliferative activity against human D341 cells assessed as reduction in cell viability incubated for 120 hrs by MTT assay; format: functional, cell-based; settings: D341, 120 h; procedure, shortened: as §1
Daoy [6] = test: Anti-proliferative activity against human Daoy cells assessed as reduction in cell viability incubated for 48 hrs by MTT assay; format: functional, cell-based; procedure, shortened: as §1
Daoy [7] = test: Induction of apoptosis in human Daoy cells assessed as increase in population of cells in sub-G1 phase at 500 nM incubated for 72 hrs by flow cytometry; format: functional, cell-based
Procedure, shortened: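 Cells were cultured with 500 nM JQ1 or DMSO control, trypsinised and washed 3 times in PBS. DNA was stained with propidium iodide for 15 min and DNA content analysed by flow cytometry to give G1 and sub-G1 fractions.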

ONS-76 = test: Induction of apoptosis in human ONS-76 cells assessed as increase in population of cells in sub-G1 phase at 500 nM incubated for 72 hrs by ELISA; format: functional, cell-based
Procedure, shortened: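 Cell death ELISA on ONS-76 or UW-228 cells seeded 2 × 10^3 per well in triplicate and allowed 24h to adhere. Treated with 500 nM JQ1 or DMSO for 72h, then apoptotic cell death measured by Cell Death Detection ELISA per kit protocol. Experiments repeated at least 3 times.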

[8] = target: Bromodomain-containing protein 4 (Homo sapiens) (UniProt O60885); settings: D341 cell line, dose 500.0 nM, time 72.0 hrs
HD-MB03 [9] = test: Anti-proliferative activity against human HD-MB03 cells assessed as reduction in cell viability incubated for 96 hrs by MTT assay; format: functional, cell-based; settings: HD-MB03, 96 h; procedure, shortened: as §1

Cc1sc2c(c1C)C(c1ccc(Cl)cc1)=N[C@@H](CC(=O)OC(C)(C)C)c1nnc(C)n1-2
IC50 (HD-MB03 [1]): 0.078 µM | IC50 (D283 Med [2]): 0.256 µM | Activity (D283 Med [3]): Active | inhibition [4]: Active | Activity (D283 Med [5]): Active | IC50 (D341 cell line): 0.269 µM | IC50 (Daoy [6]): > 1 µM | Activity (Daoy [7]): Active | Activity (ONS-76): Active | inhibition [8]: Active | IC50 (HD-MB03 [9]): 0.172 µM
